Laboratory results from ChEMBL document CHEMBL1147215, “Novel 2-aminobenzothiazoles as selective neuronal nitric oxide synthase inhibitors” (Bioorg Med Chem Lett, 2007).

How the values were obtained:
[1] = target: T1, Nitric oxide synthase 3 (Homo sapiens, UniProt P29474); test: Inhibition of human endothelial NOS activity
T1 sequence (P29474 whole entry): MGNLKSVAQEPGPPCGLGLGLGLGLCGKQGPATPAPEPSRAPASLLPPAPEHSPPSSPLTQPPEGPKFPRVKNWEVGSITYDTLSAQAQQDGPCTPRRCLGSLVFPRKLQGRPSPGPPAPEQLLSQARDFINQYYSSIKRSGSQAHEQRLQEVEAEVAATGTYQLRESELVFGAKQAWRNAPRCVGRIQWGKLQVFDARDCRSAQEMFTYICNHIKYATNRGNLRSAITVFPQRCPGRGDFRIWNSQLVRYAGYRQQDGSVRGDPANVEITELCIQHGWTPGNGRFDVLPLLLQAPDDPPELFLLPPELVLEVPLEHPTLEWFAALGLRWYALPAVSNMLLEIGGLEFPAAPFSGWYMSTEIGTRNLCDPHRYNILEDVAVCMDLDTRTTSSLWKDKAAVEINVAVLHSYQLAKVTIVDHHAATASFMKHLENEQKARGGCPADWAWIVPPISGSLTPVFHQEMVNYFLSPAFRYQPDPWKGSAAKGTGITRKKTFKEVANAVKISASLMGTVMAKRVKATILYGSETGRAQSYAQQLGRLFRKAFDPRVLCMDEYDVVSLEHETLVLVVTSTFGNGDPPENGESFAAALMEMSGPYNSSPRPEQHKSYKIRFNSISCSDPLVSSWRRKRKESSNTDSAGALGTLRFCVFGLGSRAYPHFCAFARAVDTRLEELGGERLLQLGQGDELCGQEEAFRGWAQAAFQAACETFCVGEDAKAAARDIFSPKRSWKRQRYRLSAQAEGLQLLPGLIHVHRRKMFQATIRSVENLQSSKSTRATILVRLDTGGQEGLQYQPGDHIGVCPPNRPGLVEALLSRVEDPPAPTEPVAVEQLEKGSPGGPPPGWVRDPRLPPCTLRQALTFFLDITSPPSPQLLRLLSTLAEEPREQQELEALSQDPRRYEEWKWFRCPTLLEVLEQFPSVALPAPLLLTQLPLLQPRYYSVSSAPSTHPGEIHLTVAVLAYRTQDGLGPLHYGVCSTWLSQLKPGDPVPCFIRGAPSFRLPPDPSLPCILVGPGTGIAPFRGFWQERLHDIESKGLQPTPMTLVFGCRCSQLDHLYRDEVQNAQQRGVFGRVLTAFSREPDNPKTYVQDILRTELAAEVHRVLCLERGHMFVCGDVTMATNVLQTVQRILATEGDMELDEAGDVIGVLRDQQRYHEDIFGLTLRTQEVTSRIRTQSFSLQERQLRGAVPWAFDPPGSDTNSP
Procedure, shortened: (§1)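 Human NOS isoform activity read out as conversion of [³H]L-arginine to [³H]L-citrulline. Percent inhibition was measured at 8–12 inhibitor concentrations to derive IC₅₀.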

[2] = target: Nitric oxide synthase 1 (Homo sapiens, UniProt P29475); test: Inhibition of human neuronal NOS activity
[3] = species on record: Homo sapiens; test: Selectivity for human nNOS over human eNOS
Procedure, shortened: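 Ratio of human eNOS IC₅₀ to human nNOS IC₅₀. Each IC₅₀ comes from radiolabelled arginine-to-citrulline conversion, with percent inhibition at 8–12 concentrations.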

[4] = target: Nitric oxide synthase, inducible (Homo sapiens, UniProt P35228); test: Inhibition of human inducible NOS activity; procedure, shortened: as §1
[5] = target: Nitric oxide synthase 1 (Rattus norvegicus, UniProt P29476); test: Inhibition of rat neuronal NOS activity
[6] = target: T2, Nitric oxide synthase 3 (Rattus norvegicus, UniProt Q62600); test: Inhibition of rat endothelial NOS activity
T2 sequence (Q62600 whole entry): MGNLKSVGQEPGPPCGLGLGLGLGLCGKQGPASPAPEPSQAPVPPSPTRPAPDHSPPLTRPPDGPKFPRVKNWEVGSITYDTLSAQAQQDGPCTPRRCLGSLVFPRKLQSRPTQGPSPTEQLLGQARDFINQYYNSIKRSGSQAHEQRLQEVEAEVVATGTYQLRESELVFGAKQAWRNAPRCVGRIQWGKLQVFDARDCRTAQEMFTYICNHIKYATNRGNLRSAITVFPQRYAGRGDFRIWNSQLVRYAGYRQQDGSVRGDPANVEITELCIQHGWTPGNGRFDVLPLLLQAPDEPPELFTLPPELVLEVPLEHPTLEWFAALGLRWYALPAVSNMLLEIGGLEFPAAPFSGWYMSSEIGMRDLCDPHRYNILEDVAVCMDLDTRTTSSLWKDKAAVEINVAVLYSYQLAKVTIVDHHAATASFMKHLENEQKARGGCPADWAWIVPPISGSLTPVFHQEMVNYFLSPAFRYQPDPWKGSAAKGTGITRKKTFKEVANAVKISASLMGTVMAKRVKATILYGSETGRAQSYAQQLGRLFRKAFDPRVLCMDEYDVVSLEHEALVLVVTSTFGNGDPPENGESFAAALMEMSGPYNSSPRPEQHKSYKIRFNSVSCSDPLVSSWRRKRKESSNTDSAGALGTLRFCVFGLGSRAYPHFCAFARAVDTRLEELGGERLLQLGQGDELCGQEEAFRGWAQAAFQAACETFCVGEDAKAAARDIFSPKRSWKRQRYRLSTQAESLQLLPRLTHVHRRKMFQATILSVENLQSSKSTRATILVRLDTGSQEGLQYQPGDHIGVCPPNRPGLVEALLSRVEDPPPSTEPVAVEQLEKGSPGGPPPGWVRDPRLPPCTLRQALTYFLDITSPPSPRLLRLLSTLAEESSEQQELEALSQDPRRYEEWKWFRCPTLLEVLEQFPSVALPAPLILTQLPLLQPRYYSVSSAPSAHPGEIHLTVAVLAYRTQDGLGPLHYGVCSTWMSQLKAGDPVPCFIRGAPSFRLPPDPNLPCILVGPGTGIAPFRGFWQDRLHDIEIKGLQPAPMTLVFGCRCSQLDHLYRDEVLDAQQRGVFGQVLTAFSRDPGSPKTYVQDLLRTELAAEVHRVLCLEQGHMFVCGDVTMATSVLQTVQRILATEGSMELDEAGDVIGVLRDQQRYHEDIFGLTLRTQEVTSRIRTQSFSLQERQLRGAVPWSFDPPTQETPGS
Procedure, shortened: (§2)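 Rat NOS isoform activity read out as conversion of radiolabelled L-arginine to L-citrulline. Percent inhibition was measured in duplicate at 8–12 concentrations to give IC₅₀.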

[7] = target: Nitric oxide synthase, inducible (Rattus norvegicus, UniProt Q06518); test: Inhibition of rat inducible NOS activity; procedure, shortened: as §2
Nitric oxide synthase, inducible (Rattus norvegicus, UniProt Q06518), sequence (Q06518 whole entry): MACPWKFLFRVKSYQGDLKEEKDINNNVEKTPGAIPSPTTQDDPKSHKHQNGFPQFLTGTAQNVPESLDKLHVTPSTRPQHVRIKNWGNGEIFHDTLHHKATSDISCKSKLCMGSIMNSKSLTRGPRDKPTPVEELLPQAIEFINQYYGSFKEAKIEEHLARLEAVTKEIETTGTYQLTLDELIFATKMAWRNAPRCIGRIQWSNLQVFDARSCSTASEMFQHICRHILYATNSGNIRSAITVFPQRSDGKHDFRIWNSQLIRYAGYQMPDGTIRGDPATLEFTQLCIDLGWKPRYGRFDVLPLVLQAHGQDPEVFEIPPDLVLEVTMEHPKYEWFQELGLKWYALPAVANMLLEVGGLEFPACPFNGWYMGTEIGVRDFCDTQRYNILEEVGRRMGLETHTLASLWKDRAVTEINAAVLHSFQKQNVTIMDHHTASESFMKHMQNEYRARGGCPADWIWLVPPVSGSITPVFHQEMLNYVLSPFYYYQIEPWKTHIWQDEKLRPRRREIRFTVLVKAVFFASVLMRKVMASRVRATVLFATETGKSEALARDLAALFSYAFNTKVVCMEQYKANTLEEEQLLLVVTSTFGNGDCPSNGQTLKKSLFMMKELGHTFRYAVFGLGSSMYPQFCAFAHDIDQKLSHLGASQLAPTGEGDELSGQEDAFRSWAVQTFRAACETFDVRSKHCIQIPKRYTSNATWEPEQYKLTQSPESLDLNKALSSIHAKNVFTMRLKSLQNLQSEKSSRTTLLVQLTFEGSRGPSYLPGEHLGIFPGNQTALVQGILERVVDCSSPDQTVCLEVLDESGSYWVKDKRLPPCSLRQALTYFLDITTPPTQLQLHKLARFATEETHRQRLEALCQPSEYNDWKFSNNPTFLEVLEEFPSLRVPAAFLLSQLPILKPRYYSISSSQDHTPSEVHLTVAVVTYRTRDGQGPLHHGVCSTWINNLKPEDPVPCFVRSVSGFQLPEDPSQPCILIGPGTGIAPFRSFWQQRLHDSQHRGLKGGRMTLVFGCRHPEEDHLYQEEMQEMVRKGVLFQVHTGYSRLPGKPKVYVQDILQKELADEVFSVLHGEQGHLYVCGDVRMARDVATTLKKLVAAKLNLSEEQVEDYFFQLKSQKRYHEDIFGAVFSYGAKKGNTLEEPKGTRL

Nitric oxide synthase, inducible (Homo sapiens, UniProt P35228), sequence (P35228 whole entry): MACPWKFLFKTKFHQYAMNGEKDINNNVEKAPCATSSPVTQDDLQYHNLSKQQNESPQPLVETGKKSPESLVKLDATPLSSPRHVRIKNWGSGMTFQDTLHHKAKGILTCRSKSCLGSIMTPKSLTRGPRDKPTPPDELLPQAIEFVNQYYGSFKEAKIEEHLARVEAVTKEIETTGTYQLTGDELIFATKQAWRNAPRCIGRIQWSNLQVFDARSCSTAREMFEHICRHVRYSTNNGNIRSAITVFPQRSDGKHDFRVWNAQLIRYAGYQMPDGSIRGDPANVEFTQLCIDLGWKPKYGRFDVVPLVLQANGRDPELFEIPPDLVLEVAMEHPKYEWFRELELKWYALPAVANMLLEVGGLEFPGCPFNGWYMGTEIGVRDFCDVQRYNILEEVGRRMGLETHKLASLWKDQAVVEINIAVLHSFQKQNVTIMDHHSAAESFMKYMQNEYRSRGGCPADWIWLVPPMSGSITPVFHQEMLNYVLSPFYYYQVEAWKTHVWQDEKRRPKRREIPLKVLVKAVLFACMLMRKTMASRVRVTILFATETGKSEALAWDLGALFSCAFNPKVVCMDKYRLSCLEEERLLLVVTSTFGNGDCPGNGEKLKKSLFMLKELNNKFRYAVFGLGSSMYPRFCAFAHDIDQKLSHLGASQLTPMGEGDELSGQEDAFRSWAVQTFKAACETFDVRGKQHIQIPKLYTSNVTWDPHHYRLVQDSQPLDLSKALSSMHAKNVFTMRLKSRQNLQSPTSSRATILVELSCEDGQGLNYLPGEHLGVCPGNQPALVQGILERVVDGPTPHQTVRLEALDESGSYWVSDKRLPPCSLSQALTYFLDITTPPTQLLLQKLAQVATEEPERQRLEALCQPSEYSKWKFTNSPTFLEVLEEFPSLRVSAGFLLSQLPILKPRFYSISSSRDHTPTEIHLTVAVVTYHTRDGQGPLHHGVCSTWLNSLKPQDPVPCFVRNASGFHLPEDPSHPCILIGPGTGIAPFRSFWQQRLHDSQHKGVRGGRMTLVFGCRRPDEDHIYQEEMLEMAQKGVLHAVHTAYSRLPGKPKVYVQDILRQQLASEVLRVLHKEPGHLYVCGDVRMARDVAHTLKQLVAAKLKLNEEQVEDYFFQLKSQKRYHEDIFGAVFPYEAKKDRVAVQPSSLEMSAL
Nitric oxide synthase 1 (Homo sapiens, UniProt P29475), sequence (P29475 whole entry): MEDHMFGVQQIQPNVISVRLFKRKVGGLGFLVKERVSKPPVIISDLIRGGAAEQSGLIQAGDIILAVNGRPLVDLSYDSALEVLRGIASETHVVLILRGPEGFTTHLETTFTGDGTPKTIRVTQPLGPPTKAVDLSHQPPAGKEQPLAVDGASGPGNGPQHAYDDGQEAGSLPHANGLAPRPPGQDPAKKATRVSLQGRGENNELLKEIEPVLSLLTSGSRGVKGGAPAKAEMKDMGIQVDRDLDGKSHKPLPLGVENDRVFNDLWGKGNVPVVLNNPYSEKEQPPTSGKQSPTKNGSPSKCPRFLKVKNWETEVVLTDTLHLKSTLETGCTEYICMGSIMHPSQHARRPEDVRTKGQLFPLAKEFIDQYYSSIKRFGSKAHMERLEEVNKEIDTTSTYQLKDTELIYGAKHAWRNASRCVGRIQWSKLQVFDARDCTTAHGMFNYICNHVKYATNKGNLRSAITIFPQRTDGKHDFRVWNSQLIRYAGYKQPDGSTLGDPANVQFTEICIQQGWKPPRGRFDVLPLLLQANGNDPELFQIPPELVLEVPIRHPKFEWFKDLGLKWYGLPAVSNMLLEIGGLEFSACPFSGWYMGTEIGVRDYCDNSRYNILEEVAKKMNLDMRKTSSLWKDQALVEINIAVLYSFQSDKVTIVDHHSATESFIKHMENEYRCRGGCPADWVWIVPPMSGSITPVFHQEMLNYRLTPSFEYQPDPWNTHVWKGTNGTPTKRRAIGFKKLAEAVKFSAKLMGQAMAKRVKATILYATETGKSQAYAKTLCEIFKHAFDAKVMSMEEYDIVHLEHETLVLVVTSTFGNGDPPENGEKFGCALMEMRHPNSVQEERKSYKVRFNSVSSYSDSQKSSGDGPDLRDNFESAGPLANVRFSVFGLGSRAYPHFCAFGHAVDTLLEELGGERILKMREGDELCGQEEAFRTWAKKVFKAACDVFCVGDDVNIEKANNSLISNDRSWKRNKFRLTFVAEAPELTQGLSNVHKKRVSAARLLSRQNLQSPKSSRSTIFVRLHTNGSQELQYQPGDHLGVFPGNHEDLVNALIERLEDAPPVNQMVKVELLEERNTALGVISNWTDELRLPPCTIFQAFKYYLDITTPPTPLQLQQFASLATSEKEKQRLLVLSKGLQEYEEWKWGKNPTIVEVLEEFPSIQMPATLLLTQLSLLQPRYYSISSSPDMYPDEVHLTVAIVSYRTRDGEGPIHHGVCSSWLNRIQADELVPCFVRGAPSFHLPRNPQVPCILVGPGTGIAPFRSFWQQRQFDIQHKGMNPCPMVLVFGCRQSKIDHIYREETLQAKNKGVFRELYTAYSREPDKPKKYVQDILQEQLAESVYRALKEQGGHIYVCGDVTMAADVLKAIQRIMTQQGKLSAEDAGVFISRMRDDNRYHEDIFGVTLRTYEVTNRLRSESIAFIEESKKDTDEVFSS

| IC50 [1] [µM] | IC50 [2] [µM] | Ratio IC50 [3] | IC50 [4] [µM] | IC50 [5] [µM] | Structure (SMILES) | IC50 [6] [µM] | IC50 [7] [µM] |
| --- | --- | --- | --- | --- | --- | --- | --- |
|  |  | 2 |  |  | N=C(Nc1ccc2nc(NC3CCN(CCc4cnc[nH]4)CC3)sc2c1)c1cccs1 |  |  |
|  |  | 28 |  |  | COc1ccc(CN2CCC(Nc3nc4ccc(NC(=N)c5cccs5)cc4s3)CC2)cc1 |  |  |
| 13 | 0.8 | 16 | 91 |  | N=C(Nc1ccc2sc(NC3CCN(Cc4ccc(F)cc4)CC3)nc2c1)c1cccs1 |  |  |
|  |  | 27 |  |  | COc1cccc(CN2CCC(Nc3nc4ccc(NC(=N)c5cccs5)cc4s3)CC2)c1 |  |  |
| 16 | 2 | 8 | 64 |  | N=C(Nc1ccc2nc(NC3CCOCC3)sc2c1)c1cccs1 |  |  |
| 3.8 | 0.1 |  | > 100 | 6.7 | COc1cccc(CN2CCC(Nc3nc4ccc(N=C(N)c5cccs5)cc4s3)CC2)c1 | 1.3 | 19 |
| 59 | 5.1 | 12 | > 100 |  | N=C(Nc1ccc2nc(NC3CCN(Cc4ccc(C(=O)O)cc4)CC3)sc2c1)c1cccs1 |  |  |
|  |  | 40 |  |  | N=C(Nc1ccc2sc(NC3CCN(Cc4ccccc4)CC3)nc2c1)c1cccs1 |  |  |
| 5.7 | 0.2 |  | 9 |  | COc1ccc(CN2CCC(Nc3nc4ccc(N=C(N)c5cccs5)cc4s3)CC2)cc1 |  |  |
|  |  | 18 |  |  | COC(=O)c1ccc(CN2CCC(Nc3nc4ccc(NC(=N)c5cccs5)cc4s3)CC2)cc1 |  |  |
| 5.2 | 0.3 |  | > 100 |  | COC(=O)c1ccc(CN2CCC(Nc3nc4ccc(N=C(N)c5cccs5)cc4s3)CC2)cc1 |  |  |
| 8 | 0.2 | 40 | 14 |  | N=C(Nc1ccc2nc(NC3CCN(Cc4ccc(F)cc4)CC3)sc2c1)c1cccs1 |  |  |

Continued, molecule first:

| Structure (SMILES) | IC50 [1] [µM] | IC50 [2] [µM] | Ratio IC50 [3] | IC50 [4] [µM] | IC50 [5] [µM] | IC50 [6] [µM] | IC50 [7] [µM] |
| --- | --- | --- | --- | --- | --- | --- | --- |
| N=C(Nc1ccc2sc(NCCN3CCOCC3)nc2c1)c1cccs1 | 12 | 1.3 | 9 | 141 |  |  |  |
| N=C(Nc1ccc2nc(N)sc2c1)c1cccs1 | 2.9 | 0.2 | 18 | 25 |  |  |  |
| CCSC(=N)Nc1ccc2nc(N)sc2c1 | 9.2 | 1.4 | 7 | 46 |  |  |  |
| CCSC(=N)Nc1ccc2sc(N)nc2c1 |  |  | 3 |  |  |  |  |
| CN1CCCC1CCNc1nc2cc(NC(=N)c3cccs3)ccc2s1 (racemic) | 1.6 | 0.03 | 53 | 15 |  |  |  |
| N=C(Nc1ccc2nc(NCCc3ccc(Br)cc3)sc2c1)c1cccs1 | 2.1 | 4.4 | 0.5 | 75 | 4.7 | 5.2 |  |
| N=C(Nc1ccc2nc(NCCN3CCOCC3)sc2c1)c1cccs1 | 1.5 | 0.2 |  | 37 |  | 9.1 | 44 |
| N=C(Nc1ccc2sc(N)nc2c1)c1cccs1 | 2.3 | 0.2 | 13 | 79 |  |  |  |
| N=C(Nc1ccc2nc(NC3CCN(Cc4ccccc4)CC3)sc2c1)c1cccs1 | 6 | 0.5 | 12 | 14 | 0.09 | 12.5 | 36 |
| N=C(Nc1ccc2sc(NCCc3ccccn3)nc2c1)c1cccs1 | 6 | 1.1 | 5 | 139 |  |  |  |
| CCSC(N)=Nc1ccc2sc(N)nc2c1 | 12 | 4.6 |  | 97 |  |  |  |
| NC(=Nc1ccc2nc(NC3CCN(CCc4cnc[nH]4)CC3)sc2c1)c1cccs1 | 0.7 | 0.3 |  | 6 | 4.8 | 4.6 | 26 |
| NC(=Nc1ccc2sc(NC3CCN(Cc4ccccc4)CC3)nc2c1)c1cccs1 | 16 | 0.4 |  | 48 |  |  |  |
| N=C(Nc1ccc2nc(NCCc3ccccn3)sc2c1)c1cccs1 | 0.9 | 1.3 | 1 | 13 | 0.05 | 3.4 | 25 |
